Data from ChEMBL document CHEMBL1145590, “Discovery and initial SAR of arylsulfonylpiperazine inhibitors of 11beta-hydroxysteroid dehydrogenase type 1 (11beta-HSD1)” (Bioorg Med Chem Lett, 2008).

Tests used:
[1] = target: T1, 11-beta-hydroxysteroid dehydrogenase 1 (Homo sapiens, UniProt P28845)
[2] = target: 11-beta-hydroxysteroid dehydrogenase 1 (Mus musculus, UniProt P50172); assay: Inhibition of mouse recombinant 11beta-HSD1 assessed as conversion of [3H]cortisone to [3H]cortisol by SPA assay
Sequence of 11-beta-hydroxysteroid dehydrogenase 1 (Mus musculus, UniProt P50172) (P50172 whole entry): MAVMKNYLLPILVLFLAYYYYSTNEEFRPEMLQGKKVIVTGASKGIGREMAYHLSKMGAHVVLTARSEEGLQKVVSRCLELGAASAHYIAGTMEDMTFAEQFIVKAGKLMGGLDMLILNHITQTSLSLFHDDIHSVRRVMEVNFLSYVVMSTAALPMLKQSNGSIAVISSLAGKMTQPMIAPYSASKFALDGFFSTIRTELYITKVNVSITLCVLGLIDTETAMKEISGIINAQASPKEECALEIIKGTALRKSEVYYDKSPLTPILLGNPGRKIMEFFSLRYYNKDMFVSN

[3] = target: T1, 11-beta-hydroxysteroid dehydrogenase 1; remark: listed apart in the source
[4] = Metabolic stability in human liver microsomes after 10 mins; type: ADME, Microsome; details: read-out: Stability
Procedure, shortened: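 Test compound incubated with human liver microsomes. Percent parent remaining measured at 10 min.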

[5] = Clearance in rat; type: ADME, organism-based; details: in vivo
[6] = Oral bioavailability in rat; type: ADME, organism-based; details: in vivo
[7] = target: T2, 11-beta-hydroxysteroid dehydrogenase type 2 (Homo sapiens, UniProt P80365); assay: Inhibition of 11beta-HSD2
T2 sequence (P80365 whole entry): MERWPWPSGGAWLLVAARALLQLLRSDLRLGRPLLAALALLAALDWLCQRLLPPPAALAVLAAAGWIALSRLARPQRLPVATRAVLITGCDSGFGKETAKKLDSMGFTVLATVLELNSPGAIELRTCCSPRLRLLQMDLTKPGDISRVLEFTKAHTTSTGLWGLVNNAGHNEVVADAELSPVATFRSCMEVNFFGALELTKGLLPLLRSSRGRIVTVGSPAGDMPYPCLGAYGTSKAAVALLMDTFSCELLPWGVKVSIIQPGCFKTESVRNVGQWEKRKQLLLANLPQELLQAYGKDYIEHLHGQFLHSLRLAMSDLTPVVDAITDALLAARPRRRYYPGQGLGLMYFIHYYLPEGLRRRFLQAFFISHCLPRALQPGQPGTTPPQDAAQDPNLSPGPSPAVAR

T1 sequence (P28845 whole entry): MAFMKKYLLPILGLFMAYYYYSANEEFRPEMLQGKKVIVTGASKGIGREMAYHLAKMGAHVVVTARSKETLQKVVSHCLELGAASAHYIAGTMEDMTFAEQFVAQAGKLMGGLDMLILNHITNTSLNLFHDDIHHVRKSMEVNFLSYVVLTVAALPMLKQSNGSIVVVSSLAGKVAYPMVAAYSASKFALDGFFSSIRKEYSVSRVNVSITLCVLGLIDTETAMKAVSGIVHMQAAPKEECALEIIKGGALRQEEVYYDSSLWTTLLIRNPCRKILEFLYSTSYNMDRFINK

Compound	IC50 [1] [µM]	IC50 [2] [µM]	IC50 [3] [µM]	remaining at 10 min [4] [%]	clearance [5] [L/h/kg]	bioavailability [6] [%]	IC50 [7] [µM]
CCC1CN(c2ncccc2C(F)(F)F)CCN1S(=O)(=O)c1ccc(C(C)(C)C)cc1 (stereo not given)	0.017	0.006	> 1	–	–	–	–
O=S(=O)(c1cccc(C(F)(F)F)c1)N1CCN(c2ncccc2C(F)(F)F)CC1	0.064	0.053	> 1	–	–	–	–
CC(C)(C)c1ccc(S(=O)(=O)N2CCN(c3ccc([N+](=O)[O-])cc3)CC2)cc1	0.01	0.161	0.247	90	1	7	–
O=C(c1ccccc1)N1CCN(c2ncccc2C(F)(F)F)CC1	0.262	> 1	> 1	–	–	–	–
Cc1ccc(S(=O)(=O)N2CCN(c3ncccc3Cl)CC2)cc1	0.117	0.146	> 1	–	–	–	–
N#Cc1ccc(S(=O)(=O)N2CCN(c3ncccc3C(F)(F)F)CC2)cc1	0.05	0.546	0.978	–	–	–	–
CCc1ccc(S(=O)(=O)N2CCN(c3ncccc3C(F)(F)F)CC2)cc1	0.018	0.053	0.51	–	–	–	–
O=[N+]([O-])c1ccc(S(=O)(=O)N2CCN(c3ncccc3C(F)(F)F)CC2)cc1	0.037	0.311	0.922	–	–	–	–
C[C@@H]1CN(c2ncccc2C(F)(F)F)CCN1S(=O)(=O)c1ccc(C(C)(C)C)cc1	0.011	0.004	0.762	–	–	–	–
CC1CN(c2ncccc2C(F)(F)F)CCN1S(=O)(=O)c1ccc(C(C)(C)C)cc1 (stereo not given)	0.009	0.004	0.632	–	–	–	–
Cc1ccc(S(=O)(=O)N2CCN(c3ncccc3C#N)CC2)cc1	0.628	–	> 1	–	–	–	–
Cc1ccc(S(=O)(=O)N2CCN(c3ncccc3C)CC2)cc1	0.152	0.24	> 1	–	–	–	–
Cc1ccc(S(=O)(=O)N2CCN(c3ccccn3)CC2)cc1	> 1	> 1	> 1	–	–	–	–

Further lines, results first:

IC50 [1] [µM]	IC50 [2] [µM]	IC50 [3] [µM]	remaining at 10 min [4] [%]	clearance [5] [L/h/kg]	bioavailability [6] [%]	IC50 [7] [µM]	Compound
0.106	0.098	> 1	–	–	–	–	CC(C)(C)c1ccc(S(=O)(=O)N2CCN(c3ccccc3F)CC2)cc1
–	–	–	61	–	–	–	CC(C)(C)c1ccc(S(=O)(=O)N2CCN(c3ncccc3C(F)(F)F)CC2)cc1
0.045	0.122	0.724	–	–	–	–	O=S(=O)(c1ccccc1)N1CCN(c2ncccc2C(F)(F)F)CC1
0.016	0.032	0.461	–	–	–	> 10	Cc1ccc(S(=O)(=O)N2CCN(c3ncccc3C(F)(F)F)CC2)cc1
0.019	0.032	0.456	–	–	–	–	COc1ccc(S(=O)(=O)N2CCN(c3ncccc3C(F)(F)F)CC2)cc1
0.55	> 1	1.93	–	–	–	–	FC(F)(F)c1cccnc1N1CCN(Cc2ccccc2)CC1
–	0.011	–	–	–	–	–	O=S(=O)(c1ccc2ccccc2c1)N1CCN(c2ncccc2C(F)(F)F)CC1
0.009	0.017	0.569	–	–	–	–	C[C@H]1CN(c2ncccc2C(F)(F)F)CCN1S(=O)(=O)c1ccc(C(C)(C)C)cc1
0.013	0.08	0.329	–	–	–	–	O=S(=O)(c1cccc2ccccc12)N1CCN(c2ncccc2C(F)(F)F)CC1
